pIC50, pKi: −log10 of the molar value. Active and inactive are the calls of the source. No cut-off for these calls is given here. Non-standard residues stand in square brackets, D forms with d. Residues, ends and D or L forms follow the SMILES beside them. *: point of attachment. X4 = CC1(C)[C@@H]2C[C@H]1[C@]1(C)OB([C@@H](CCCBr)N*)O[C@@H]1C2; dboroNva(5-Br) = OB(O)[C@@H](CCCBr)N*; dboroPhe = OB(O)[C@@H](Cc1ccccc1)N*; Benzoyl(4-I) = O=C(c1ccc(I)cc1)*; X2 = CC(C)C[C@@H](N*)B(O)O; Nle = CCCC[C@H](N)C(=O)O; Cbz = O=C(OCc1ccccc1)*; Ahx = NCCCCCC(=O)O
Columns and labels:
[1] = molecular target: T1, Prostate-specific antigen (Homo sapiens, UniProt P07288); assay: Inhibition of PSA (unknown origin) using Mu-SRKSQQY-AMC as substrate by fluorescence assay
T1 sequence (P07288 whole entry): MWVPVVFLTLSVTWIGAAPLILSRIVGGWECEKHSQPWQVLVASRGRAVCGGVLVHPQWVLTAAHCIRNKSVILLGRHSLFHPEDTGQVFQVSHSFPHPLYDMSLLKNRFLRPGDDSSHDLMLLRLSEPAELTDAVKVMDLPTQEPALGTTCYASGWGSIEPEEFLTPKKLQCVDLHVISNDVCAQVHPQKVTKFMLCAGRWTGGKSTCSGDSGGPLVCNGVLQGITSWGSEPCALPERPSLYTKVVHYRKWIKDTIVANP
Method in brief: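 Inhibitor added from DMSO stock. AMC fluorescence (ex 370, em 465 nm) followed over 30 min in triplicate. Ki = 1/slope × 1/(1+[S]/Km), from V0/Vi−1 plotted against [I].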

Mus musculus [2] = assay: Biodistribution in tumor of nude mouse xenografted with human LNCAP cells expressing PSA at 230 to 580 uCi after 3 to 4 hrs by gamma counting analysis; assay type: ADME, organism-based, Neoplasm; conditions: in vivo
Method in brief: (§1)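 Single mice sacrificed at 2, 4 and 6 h (or 2 and 4 h). Liver, kidney, heart, brain, muscle and tumor weighed and gamma-counted. Counts corrected for background and decay; %ID/g calculated against 0.01 mL of dosing solution.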

Kidney = assay: Biodistribution in nude mouse kidney xenografted with human LNCAP cells expressing PSA at 230 to 580 uCi after 2 hrs by gamma counting analysis; assay type: ADME, organism-based; conditions: in vivo; method in brief: as §1
Liver = assay: Biodistribution in nude mouse liver xenografted with human LNCAP cells expressing PSA at 230 to 580 uCi after 2 hrs by gamma counting analysis; assay type: ADME, organism-based; conditions: in vivo; method in brief: as §1
[3] = Half life in ip dosed mouse; assay type: ADME, organism-based; conditions: in vivo
Method in brief: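 Four animals sacrificed per time point; plasma counts per second normalised to starting counts.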

[4] = Selectivity ratio of Ki for bovine pancreas chymotrypsin to Ki for human seminal fluid PSA
[5] = Inhibition of bovine pancreas chymotrypsin using Suc-AAPF-AMC as substrate measured for 30 mins by fluorescence assay; parameters: species or system Bos taurus
Method in brief: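 Inhibitor added from DMSO stock; substrate added last and AMC fluorescence read immediately. Ki = 1/slope × 1/(1+[S]/Km), from V0/Vi−1 plotted against [I].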

LNCaP [6] = assay: Antitumor activity against human LNCAP cells expressing PSA xenografted in nude mouse assessed as tumor incident at 10 mg/kg, iv qd administered 5 days/week for 3 weeks measured after 3 weeks; assay type: functional, organism-based; parameters: dose 10 mg/kg
Method in brief: (§2)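 Nude male mice (n = 10 per group) carrying subcutaneous PSA-producing LNCaP xenografts. Dosed 10 mg/kg iv once daily for three cycles of five consecutive days, compound in sterile saline; controls untreated. Tumor measured by caliper, volume = L × W × H × […]. Tumor size and body weight recorded twice per week.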

Mus musculus [7] = assay: Inhibition of free PSA level in nude mouse serum xenografted with human LNCAP cells at 10 mg/kg, iv qd administered 5 days/week for 3 weeks measured 24 hrs post last dose by ELISA relative to control; assay type: functional
Method in brief: (§3)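 LNCaP xenograft-bearing nude mice dosed 10 mg/kg iv (sterile saline) once daily, five consecutive days/week for three courses; controls untreated. Serum free and total PSA measured by ELISA 24 h after the last dose, also expressed per g tumor.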

Mus musculus [8] = assay: Inhibition of total PSA level in nude mouse serum xenografted with human LNCAP cells at 10 mg/kg, iv qd administered 5 days/week for 3 weeks measured 24 hrs post last dose by ELISA relative to control; assay type: functional; method in brief: as §3
Mus musculus [9] = assay: Toxicity in nude mouse xenografted with human LNCAP cells expressing PSA assessed as body weight loss at 10 mg/kg, iv qd measured 5 days/week for 3 weeks; assay type: organism-based; parameters: dose 10 mg/kg, route intravenous; conditions: in vivo; method in brief: as §2
LNCaP [10] = assay: Antitumor activity against human LNCAP cells expressing PSA xenografted in nude mouse assessed as delay in tumor growth at 10 mg/kg, iv qd administered 5 days/week for 3 weeks measured after 2 weeks; assay type: functional, organism-based; parameters: dose 10 mg/kg; method in brief: as §2
[11] = Selectivity ratio of Ki for human seminal fluid PSA to Ki for bovine pancreas chymotrypsin
[12] = molecular target: T1, Prostate-specific antigen; assay: Inhibition of PSA (unknown origin)

Row | Structure (SMILES) | Ratio Ki [4] | pKi [5] | other results
1 | CC(C)C[C@H](NC(=O)[C@H](CCCCN)NC(=O)[C@H](CO)NC(=O)[C@@H](N)CO)C(=O)N[C@H](C=O)CCC(N)=O (H-SSKLQ-aldehyde) |  |  | pKi [1]: 4.35
2 | CCCC[C@H](NC(=O)[C@H](CCC(N)=O)NC(=O)[C@H](CO)NC(=O)C[C@H](Cc1ccc2ccccc2c1)NC(=O)CCCCCNC(=O)c1ccc([125I])cc1)C(=O)N[C@H](Cc1ccccc1)B(O)O |  |  | Drug uptake (Mus musculus [2]): Active; Drug uptake (Kidney): Active; Drug uptake (Liver): Active; half-life [3]: 2.7 h
3 | CCCC[C@H](NC(=O)[C@H](CCC(N)=O)NC(=O)[C@H](CO)NC(=O)[C@H](Cc1ccccc1)NC(=O)CCCCCNC(=O)c1ccc([125I])cc1)C(=O)N[C@H](CCCBr)B(O)O |  |  | Drug uptake (Mus musculus [2]): Active; Drug uptake (Kidney): Active; Drug uptake (Liver): Active
4 | CCCC[C@H](NC(=O)[C@H](CCC(N)=O)NC(=O)[C@H](CO)NC(=O)[C@H](C)NC(=O)CCCCCN)C(=O)N[C@H](CCCBr)B(O)O (H-[Ahx]ASQ[Nle]-{dboroNva(5-Br)}) | 3.18 | 6.78 | 
5 | CCCC[C@H](NC(=O)[C@H](CCC(N)=O)NC(=O)[C@H](CO)NC(=O)[C@H](Cc1ccccc1)NC(=O)CCCCCNC(=O)c1ccc(I)cc1)C(=O)N[C@H](CCCBr)B(O)O ({Benzoyl(4-I)-Ahx}-FSQ[Nle]-{dboroNva(5-Br)}) | 10.1 | 6.19 | 
6 | CCCC[C@H](NC(=O)[C@H](CCC(N)=O)NC(=O)[C@H](CO)NC(=O)[C@H](CO)NC(=O)CCCCCNC(=O)c1ccc([125I])cc1)C(=O)N[C@H](CCCBr)B(O)O |  |  | half-life [3]: 0.2 h
7 | CCCC[C@H](NC(=O)[C@H](CCC(N)=O)NC(=O)[C@H](CO)NC(=O)[C@H](Cc1ccccc1)NC(=O)CCCCCN)C(=O)N[C@H](CCCBr)B(O)O (H-[Ahx]FSQ[Nle]-{dboroNva(5-Br)}) | 8.03 | 6.24 | Activity (LNCaP [6]): inactive; inhibition in vivo at 10 mg/kg (Mus musculus [7]): 23%; inhibition in vivo at 10 mg/kg (Mus musculus [8]): 40%; Activity (Mus musculus [9]): Non-toxic; Activity (LNCaP [10]): Active
8 | CCCC[C@H](NC(=O)[C@H](CCC(N)=O)NC(=O)[C@H](CO)NC(=O)CCCCCN)C(=O)N[C@H](CCCBr)B(O)O | 0.83 | 6.60 | 
9 | CCCC[C@H](NC(=O)[C@H](CCC(N)=O)NC(=O)[C@H](CO)NC(=O)[C@H](Cc1ccccc1)NC(=O)CCCCCN)C(=O)N[C@H](CCCBr)B1O[C@@H]2C[C@H]3C[C@H](C3(C)C)[C@]2(C)O1 (H-[Ahx]FSQ[Nle]-X4) | 6.77 | 6.30 | 
10 | CCCC[C@H](NC(=O)[C@H](CCC(N)=O)NC(=O)[C@H](CO)NC(=O)[C@H](Cc1ccccc1)NC(=O)CCCCCN)C(=O)N[C@H](Cc1ccccc1)B(O)O (H-[Ahx]FSQ[Nle]-dboroPhe) | 0.002 | 9.87 | Ratio Ki [11]: 450
11 | CCCC[C@H](NC(=O)[C@H](CCC(N)=O)NC(=O)[C@H](CO)NC(=O)C[C@H](Cc1ccc2ccccc2c1)NC(=O)CCCCCN)C(=O)N[C@H](Cc1ccccc1)B(O)O | 0.03 | 8.14 | 
12 | CCCC[C@H](NC(=O)[C@H](CCC(N)=O)NC(=O)[C@H](CO)NC(=O)CCCCCN)C(=O)N[C@H](Cc1ccccc1)B(O)O | 0.17 | 8.42 | 
13 | CCCC[C@H](NC(=O)[C@H](CCCCN)NC(=O)[C@H](CO)NC(=O)[C@H](CO)NC(=O)OCc1ccccc1)C(=O)N[C@H](Cc1ccccc1)B(O)O (Cbz-SSK[Nle]-dboroPhe) | 0.11 | 7.74 | 
14 | CCCC[C@H](NC(=O)[C@H](CCC(N)=O)NC(=O)[C@H](CO)NC(=O)[C@H](CO)NC(=O)CCCCCN)C(=O)N[C@H](CC(C)C)B(O)O (H-[Ahx]SSQ[Nle]-X2) | 3.2 | 6.86 | 
15 | CCCC[C@H](NC(=O)[C@H](CCC(N)=O)NC(=O)[C@H](CO)NC(=O)[C@H](Cc1ccccc1)NC(=O)CCCCCNC(=O)c1ccc([125I])cc1)C(=O)N[C@H](CCCBr)B1O[C@@H]2C[C@H]3C[C@H](C3(C)C)[C@]2(C)O1 |  |  | Drug uptake (Mus musculus [2]): Active; Drug uptake (Kidney): Active; Drug uptake (Liver): Active
16 | CCCC[C@H](NC(=O)[C@H](CCC(N)=O)NC(=O)[C@H](CO)NC(=O)C[C@H](Cc1ccc2ccccc2c1)NC(=O)CCCCCN)C(=O)N[C@H](CCCBr)B(O)O | 4.94 | 6.30 | 
17 | O=C(OCc1ccccc1)c1cccc(CC(=O)N2C(=O)[C@@H](Cc3ccc(O)cc3)[C@H]2C(=O)OCc2ccccc2)c1 |  |  | pIC50 [12]: 6.65
18 | CCCC[C@H](NC(=O)[C@H](CCC(N)=O)NC(=O)[C@H](CO)NC(=O)[C@H](C)NC(=O)CCCCCN)C(=O)N[C@H](Cc1ccccc1)B(O)O (H-[Ahx]ASQ[Nle]-dboroPhe) | 0.12 | 7.44 | 
19 | CCCC[C@H](NC(=O)[C@H](CCCCN)NC(=O)[C@H](CO)NC(=O)[C@H](CO)NC(=O)OCc1ccccc1)C(=O)N[C@H](CCCBr)B(O)O (Cbz-SSK[Nle]-{dboroNva(5-Br)}) | 8.13 | 6.71 | 
